Compound activity: PubChem, several laboratories
Only some compounds are listed: those with a hit (about 0.63% of all), similar ones and a draw of the others.
GSK3B inh – human GSK3beta kinase inhibitors, primary screen, biochemical, cell-free homogeneous, HTS. 0.038% of 300,000 active. GST-GSK3beta kinase, ADP-Glo luminescence, 60 min; stronger effect = lower value. Glycogen synthase kinase-3 beta (Homo sapiens), P49841. activity score (negative = inhibition), % at 10 µM;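 active means more than half of replicate wells score below -50%, meaning over 50% inhibition versus plate controls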;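 further: 0% = median DMSO wells and -100% = median GW8510 positive control wells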
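Test system: GST-tagged human GSK3beta kinase, cell-free; evaluation: activity score scaled between in-plate DMSO and GW8510 controls; measured by: ADP-Glo luminescence; incubation: 60 min reaction, RT; benchmarks: DMSO and 20 µM GW8510; reagent: peptide substrate plus 25 µM ATP (final); medium: Tris/MgCl2 kinase buffer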
GSK3A inh – blockers of GSK3A enzyme activity – biochemical, luminescence, cell-free homogeneous, HTS, primary screen | Glycogen synthase kinase-3 alpha (Homo sapiens), P49840 | GSK-3 alpha kinase, ADP-Glo luminescence, 60 min | inhibition, % at 10 µM | 0.1% of 320,000 active;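 active means more than half of replicates show inhibition above 20%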;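 further: GST-tagged GSK-3 alpha with peptide substrate and 25 µM ATP; 0% = DMSO neutral wells and 100% = GW8510 positive control wells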
Pemphigus Ab inh – inhibitors of pemphigus antibody binding to DSG3, primary screen, biochemical, bead-based, flow cytometry, scFv-GFP | DSG3-coupled beads, scFv-anti-DSG3-GFP binding; stronger effect = lower value | binding (percent of control), % at 10 µM | 0.48% of 310,000 active | AID 588358, 2011;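 active means binding more than 3 SD below its plate's average and above zero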;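 further: hits lower antibody fragment binding to DSG3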
STK33 kinase inh – inhibitors of purified STK33 kinase, primary screen, biochemical, ADP-Glo luminescence, homogeneous, cell-free | MBP phosphorylation | inhibition, % at 10 µM | 0.073% of 320,000 active;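 active means inhibition at or above 25%, using the most active replicate where run in duplicate; inactive means inhibition below 25%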
MT1-MMP act inh – blockers of MT1-MMP proenzyme processing, primary screen, HT1080 RFP-PRO-GFP cells, GFP/RFP fluorescence; Matrix metalloproteinase-14 (Homo sapiens), P50281; GFP/RFP ratio fluorescence, overnight; percent of plate control window, DMSO zero; GFP/RFP ratio change, % at 20 µM; 0.061% of 360,000 active; AID 651647, 2012;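 active means GFP/RFP ratio change of at least 30% with cell ATP level not reduced by more than half and red fluorescence within 50% of control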
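Assay system: HT1080 RFP-PRO-GFP cells. Benchmarks: DMSO vehicle wells and RFP-L50D-GFP reporter cell wells. Times: overnight cell settling, then overnight compound exposure, 37 °C, 5% CO2. Compound: 20 µM single dose, 1% DMSO. Read-out basis: GFP/RFP fluorescence ratio.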
* marks the source's active call; other numbers are inactive results.

Cc1c(N=C/C=C2\N(C)c3ccccc3C2(C)C)c(=O)n(-c2ccccc2)n1C was read as GSK3B inh -4, GSK3A inh -1, Pemphigus Ab inh 82, STK33 kinase inh -3 and MT1-MMP act inh 0.
For CCOC(=O)Cc1csc(SCn2nnc3ccccc3c2=O)n1 the results were GSK3B inh 0, Pemphigus Ab inh 102, STK33 kinase inh 6 and MT1-MMP act inh 1.
`CC(CC(=O)Nc1cccc(S(=O)(=O)N2CCCCC2)c1)c1ccccc1` (stereo unspecified) gave GSK3A inh 8, Pemphigus Ab inh 94, STK33 kinase inh 0 and MT1-MMP act inh -5.
Screening COc1cc(OC)c(NC(=O)c2c(-c3ccccc3)noc2C)cc1Cl returned GSK3B inh -4, GSK3A inh 2, Pemphigus Ab inh 70*, STK33 kinase inh 0 and MT1-MMP act inh 24.
Screening Cc1cccc(-n2ccc(=O)c(C(=O)Nc3ccc(S(=O)(=O)Nc4nccs4)cc3)n2)c1 returned GSK3B inh 1, GSK3A inh -7, Pemphigus Ab inh inconclusive, STK33 kinase inh 0 and MT1-MMP act inh 3.
`CCOC(=O)c1ccc(S(=O)(=O)NCC(C)(C)N2CCOCC2)cc1` gave GSK3B inh -1, GSK3A inh 6, Pemphigus Ab inh 77*, STK33 kinase inh 9 and MT1-MMP act inh 3.
Screening COc1ccc(OC)c(CN2C(=O)CSCC2(C)C(=O)Nc2c(C)cccc2C)c1 (stereo unspecified) returned MT1-MMP act inh 10.
Screening CC1(C)CC(=O)C(C(O)c2ccccc2)C(C)(C)N1 (stereo unspecified) returned GSK3B inh -3, GSK3A inh -2, Pemphigus Ab inh 72*, STK33 kinase inh 1 and MT1-MMP act inh -8.
Screening c1ccc(Nc2ccnc(Nc3ccccc3)n2)cc1 returned GSK3B inh 0, GSK3A inh 14, Pemphigus Ab inh 102, STK33 kinase inh 36* and MT1-MMP act inh 0.
Screening CCC(=O)c1ccc(OCC(=O)Nc2ccc3c(c2)OCCO3)cc1 returned GSK3A inh -1, Pemphigus Ab inh -3.4*, STK33 kinase inh -1 and MT1-MMP act inh -5.
Screening O=C1NC[C@H](Cc2ccccc2)N(C[C@@H]2CCCN2C[C@H](Cc2ccc(O)cc2)N2C[C@H](Cc3ccccc3)N(CC3CCCCCC3)C(=O)C2=O)C1=O returned MT1-MMP act inh -2.
Screening CC(C)CC1C(=O)N(Cc2cn(Cc3ccco3)nn2)CCS(=O)(=O)N1Cc1ccc(-c2ccccc2)cc1 (stereo unspecified) returned MT1-MMP act inh -2.
For C/C=C\C=C/C(=O)Nc1cccc(C2=NOC3(C2)C[C@@H](C(N)=O)N(C(=O)/C=C/C=C\C)C3)c1 (stereo partly specified) the results were GSK3B inh -1, GSK3A inh 1, Pemphigus Ab inh 68*, STK33 kinase inh 1 and MT1-MMP act inh 1.
For COc1ccccc1-c1nc(-c2ccccn2)no1 the results were GSK3B inh -9, GSK3A inh 11, Pemphigus Ab inh 100, STK33 kinase inh 15 and MT1-MMP act inh 1.
COc1ccc(NC(=O)CN(C)CC(=O)Nc2ccc(N3CCOCC3)cc2)c([N+](=O)[O-])c1 was read as GSK3B inh -1, Pemphigus Ab inh 67* and MT1-MMP act inh 7.
For Cc1ccc(S(=O)(=O)N2[C@@H](CO)CO[C@H]2CC(=O)c2ccc(F)cc2)cc1 the results were MT1-MMP act inh 1.
`O=C(NC(c1ccc(-c2ccccc2)cc1)c1cnccn1)C1CCN(Cc2ccc3c(c2)OCO3)CC1` (stereo unspecified) gave MT1-MMP act inh 0.
`Cc1cccc(C)c1-n1nnnc1C(c1cc2ccccc2o1)N1CCN(C/C=C/c2ccccc2)CC1` (stereo unspecified) gave MT1-MMP act inh -7.
O=C1CCCN1CCCNc1nc(NCc2cccs2)nc2ccsc12 was read as MT1-MMP act inh -16.
Screening O=C(/C=C/Nc1ccc(Oc2ccccc2)cc1)c1ccco1 returned GSK3B inh -2, GSK3A inh 1, Pemphigus Ab inh 14*, STK33 kinase inh 1 and MT1-MMP act inh -1.
`S=C(NCCCCN(Cc1ccc(Cl)cc1)c1ccc(Br)cn1)NCCCc1cnc[nH]1` gave MT1-MMP act inh 5.
O=C(CN1CCN(c2ccccc2O)CC1)Nc1ccc([N+](=O)[O-])cc1Br was read as GSK3B inh -2, GSK3A inh -3, Pemphigus Ab inh 94*, STK33 kinase inh -1 and MT1-MMP act inh -4.
CC(C)(C)c1ccc(C(=O)c2c[nH]c(C(=O)NCCCN3CCOCC3)c2)cc1 was read as GSK3B inh 3, GSK3A inh -2, Pemphigus Ab inh -3.8*, STK33 kinase inh -1 and MT1-MMP act inh 12.
`COc1cccc(CNC(=O)[C@@H]2CCCN2C(=O)[C@H]2CCCCN2S(=O)(=O)c2ccc(OC)c(C)c2)c1` gave MT1-MMP act inh 2.
COC1=CC(=O)OC(c2ccc(C(F)(F)F)cc2)C1 (stereo unspecified) was read as MT1-MMP act inh 16.
Screening CO[C@H](C(=O)N(C)C[C@@H]1OCc2ccccc2-c2c(n(C)c3ccccc23)C(=O)N([C@H](C)CO)C[C@@H]1C)c1ccccc1 returned Pemphigus Ab inh 99 and MT1-MMP act inh -3.
Screening CCCCNC(=O)C1C(c2ccccc2)=Nc2ccccc2N1C(=O)c1ccc(C)cc1 (stereo unspecified) returned MT1-MMP act inh -3.
`O=C(COC(=O)/C=C/c1cccc(F)c1)Nc1ccc(Cl)cn1` gave GSK3B inh 0, GSK3A inh 1, Pemphigus Ab inh 101, STK33 kinase inh -3 and MT1-MMP act inh 0.
O=C(CSc1nc(-c2ccc(F)cc2)cs1)Nc1ccccn1 was read as GSK3B inh -5, GSK3A inh -2, Pemphigus Ab inh 44*, STK33 kinase inh -1 and MT1-MMP act inh 2.
`O=C(COC(=O)CSc1ccc(Cl)cc1)Nc1ccc2[nH]c(=O)[nH]c2c1` gave GSK3A inh 0, Pemphigus Ab inh 99*, STK33 kinase inh 0 and MT1-MMP act inh 1.
COc1ccc(C(=O)c2sc3nc(-c4ccc(OC)cc4)ccc3c2N)cc1 was read as GSK3B inh 1, GSK3A inh 5, Pemphigus Ab inh 26*, STK33 kinase inh 0 and MT1-MMP act inh -48.
CCN1C=CC(=C2C(=O)c3ccccc3C2=O)C=C1 was read as GSK3B inh -5, GSK3A inh 3, Pemphigus Ab inh 96, STK33 kinase inh 28* and MT1-MMP act inh 3.
`Cc1oc(-c2ccccc2F)nc1CS(=O)CC(=O)NCc1ccc(Cl)cc1` (stereo unspecified) gave GSK3B inh 1, GSK3A inh -1, Pemphigus Ab inh -12*, STK33 kinase inh 0 and MT1-MMP act inh 0.
